Experiments:
[1] = target: Tyrosine-protein kinase ABL2 (Homo sapiens) (UniProt P42684); test: Inhibition of ARG (unknown origin) at 30 uM by microfluidic mobility shift assay relative to control
How it was run: (§1)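 Single-point screen at 30 µM test compound across a 24-kinase panel in a microfluidic assay format. ATP was set near each enzyme's Km,[ATP]. […] The pan-AGC inhibitor H-89 served as an internal control on every assay plate.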

[2] = tested on: Tyrosine-protein kinase ABL1 (Homo sapiens), P00519 [H396P]; test: Inhibition of ABL H396P mutant (unknown origin) at 30 uM by microfluidic mobility shift assay relative to control; type: protein assay; how it was run: as §1
[3] = tested on: Tyrosine-protein kinase ABL1 (Homo sapiens), P00519 [Q252H]; test: Inhibition of ABL Q252H mutant (unknown origin) at 30 uM by microfluidic mobility shift assay relative to control; type: protein assay; how it was run: as §1
[4] = target: T1, Testis-specific serine/threonine-protein kinase 2 (Homo sapiens) (UniProt Q96PF2); test: Inhibition of TSSK2 (unknown origin) at 30 uM by microfluidic mobility shift assay relative to control
T1 sequence (whole entry): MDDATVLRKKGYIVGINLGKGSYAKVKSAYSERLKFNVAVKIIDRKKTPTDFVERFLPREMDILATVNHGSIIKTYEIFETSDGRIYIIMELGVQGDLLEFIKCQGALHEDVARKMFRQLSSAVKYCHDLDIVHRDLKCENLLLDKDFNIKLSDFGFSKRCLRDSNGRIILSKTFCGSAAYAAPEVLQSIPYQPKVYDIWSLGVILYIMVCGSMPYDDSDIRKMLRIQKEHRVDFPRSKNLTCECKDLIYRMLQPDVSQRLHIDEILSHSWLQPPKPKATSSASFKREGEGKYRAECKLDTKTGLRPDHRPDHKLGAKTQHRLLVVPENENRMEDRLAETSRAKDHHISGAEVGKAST
How it was run: (§2)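 Single-point screen against a 24-kinase panel in a commercial microfluidic assay format. Compounds were tested at 30 µM, with ATP at approximately the Km,[ATP] of each enzyme. H-89 was included on each assay plate as an internal control.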

[5] = target: T2, Serine/threonine-protein kinase D3 (Homo sapiens) (UniProt O94806); test: Inhibition of PKD3 (unknown origin) at 30 uM by microfluidic mobility shift assay relative to control; how it was run: as §2
T2 sequence (whole entry): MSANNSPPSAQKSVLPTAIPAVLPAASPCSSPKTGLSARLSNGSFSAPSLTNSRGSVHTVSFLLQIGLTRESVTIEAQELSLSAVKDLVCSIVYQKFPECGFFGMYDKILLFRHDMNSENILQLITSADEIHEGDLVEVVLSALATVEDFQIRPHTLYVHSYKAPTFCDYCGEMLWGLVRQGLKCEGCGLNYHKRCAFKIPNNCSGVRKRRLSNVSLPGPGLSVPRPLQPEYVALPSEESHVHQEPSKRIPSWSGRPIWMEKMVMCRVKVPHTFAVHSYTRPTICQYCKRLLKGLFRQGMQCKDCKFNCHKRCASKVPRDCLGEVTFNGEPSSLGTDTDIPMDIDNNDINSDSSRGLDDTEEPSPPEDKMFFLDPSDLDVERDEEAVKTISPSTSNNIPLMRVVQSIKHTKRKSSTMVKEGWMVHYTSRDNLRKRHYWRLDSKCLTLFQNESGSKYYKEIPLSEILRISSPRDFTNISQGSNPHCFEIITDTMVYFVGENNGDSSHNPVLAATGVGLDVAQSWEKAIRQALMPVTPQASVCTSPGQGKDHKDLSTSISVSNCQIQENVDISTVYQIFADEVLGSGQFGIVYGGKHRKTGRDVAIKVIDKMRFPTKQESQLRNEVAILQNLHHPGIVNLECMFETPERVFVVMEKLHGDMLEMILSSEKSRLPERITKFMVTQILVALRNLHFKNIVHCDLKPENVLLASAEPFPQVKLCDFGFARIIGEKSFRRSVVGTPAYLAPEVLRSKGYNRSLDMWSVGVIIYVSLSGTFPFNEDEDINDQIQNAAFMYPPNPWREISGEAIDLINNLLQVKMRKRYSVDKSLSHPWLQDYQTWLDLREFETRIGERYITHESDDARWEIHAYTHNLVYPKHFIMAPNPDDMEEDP

[6] = target: Tyrosine-protein kinase HCK (Homo sapiens) (UniProt P08631); test: Inhibition of HCK (unknown origin) at 30 uM by microfluidic mobility shift assay relative to control; how it was run: as §1
Tyrosine-protein kinase HCK (Homo sapiens), sequence (P08631 2-526 limits assumed): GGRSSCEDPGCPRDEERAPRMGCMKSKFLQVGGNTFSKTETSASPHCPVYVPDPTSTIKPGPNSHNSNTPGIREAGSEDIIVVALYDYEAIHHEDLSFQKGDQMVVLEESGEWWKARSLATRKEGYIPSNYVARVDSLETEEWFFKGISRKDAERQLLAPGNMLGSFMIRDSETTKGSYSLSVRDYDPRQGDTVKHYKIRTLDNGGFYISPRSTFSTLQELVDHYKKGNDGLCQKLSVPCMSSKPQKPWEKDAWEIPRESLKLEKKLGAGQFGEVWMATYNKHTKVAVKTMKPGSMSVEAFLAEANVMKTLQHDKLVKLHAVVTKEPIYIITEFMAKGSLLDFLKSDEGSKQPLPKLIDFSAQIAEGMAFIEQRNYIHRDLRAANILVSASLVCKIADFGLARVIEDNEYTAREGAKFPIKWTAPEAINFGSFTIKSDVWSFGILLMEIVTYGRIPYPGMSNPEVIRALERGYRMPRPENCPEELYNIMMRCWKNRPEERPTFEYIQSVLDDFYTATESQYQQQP

[7] = target: Mitogen-activated protein kinase 11 (Homo sapiens) (UniProt Q15759); test: Inhibition of p38beta-2 (unknown origin) at 30 uM by microfluidic mobility shift assay relative to control; how it was run: as §2
Mitogen-activated protein kinase 11 (Homo sapiens), sequence (Q15759 whole entry): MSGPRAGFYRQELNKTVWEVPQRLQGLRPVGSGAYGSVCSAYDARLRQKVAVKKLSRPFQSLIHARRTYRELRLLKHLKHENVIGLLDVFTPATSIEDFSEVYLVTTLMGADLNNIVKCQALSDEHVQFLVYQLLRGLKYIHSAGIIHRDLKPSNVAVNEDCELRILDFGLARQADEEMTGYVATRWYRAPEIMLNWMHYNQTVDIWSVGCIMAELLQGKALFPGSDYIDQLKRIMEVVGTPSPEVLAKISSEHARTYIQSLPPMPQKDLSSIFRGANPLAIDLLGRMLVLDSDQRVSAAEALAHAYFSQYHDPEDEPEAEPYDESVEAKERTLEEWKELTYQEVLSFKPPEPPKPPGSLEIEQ

[8] = target: RAC-gamma serine/threonine-protein kinase (Homo sapiens) (UniProt Q9Y243); test: Inhibition of AKT3 (unknown origin) at 30 uM by microfluidic mobility shift assay relative to control; how it was run: as §1
RAC-gamma serine/threonine-protein kinase (Homo sapiens), sequence (Q9Y243 whole entry): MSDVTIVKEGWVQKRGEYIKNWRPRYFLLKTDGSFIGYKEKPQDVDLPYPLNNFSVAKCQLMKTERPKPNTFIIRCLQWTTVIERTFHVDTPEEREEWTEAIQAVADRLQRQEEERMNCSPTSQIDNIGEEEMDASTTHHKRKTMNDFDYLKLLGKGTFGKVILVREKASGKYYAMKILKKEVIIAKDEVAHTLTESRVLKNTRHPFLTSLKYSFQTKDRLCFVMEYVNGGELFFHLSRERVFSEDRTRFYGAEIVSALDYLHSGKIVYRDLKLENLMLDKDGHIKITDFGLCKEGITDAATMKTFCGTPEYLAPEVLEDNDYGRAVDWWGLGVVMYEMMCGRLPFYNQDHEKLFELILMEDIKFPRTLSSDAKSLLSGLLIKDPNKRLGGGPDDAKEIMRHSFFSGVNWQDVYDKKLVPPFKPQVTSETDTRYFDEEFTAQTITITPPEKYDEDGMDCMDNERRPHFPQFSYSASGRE

[9] = target: T3, Serine/threonine-protein kinase Chk1 (Homo sapiens, UniProt O14757); test: Inhibition of CHK1 (unknown origin) by Z'-Lyte assay
T3 sequence (O14757 whole entry): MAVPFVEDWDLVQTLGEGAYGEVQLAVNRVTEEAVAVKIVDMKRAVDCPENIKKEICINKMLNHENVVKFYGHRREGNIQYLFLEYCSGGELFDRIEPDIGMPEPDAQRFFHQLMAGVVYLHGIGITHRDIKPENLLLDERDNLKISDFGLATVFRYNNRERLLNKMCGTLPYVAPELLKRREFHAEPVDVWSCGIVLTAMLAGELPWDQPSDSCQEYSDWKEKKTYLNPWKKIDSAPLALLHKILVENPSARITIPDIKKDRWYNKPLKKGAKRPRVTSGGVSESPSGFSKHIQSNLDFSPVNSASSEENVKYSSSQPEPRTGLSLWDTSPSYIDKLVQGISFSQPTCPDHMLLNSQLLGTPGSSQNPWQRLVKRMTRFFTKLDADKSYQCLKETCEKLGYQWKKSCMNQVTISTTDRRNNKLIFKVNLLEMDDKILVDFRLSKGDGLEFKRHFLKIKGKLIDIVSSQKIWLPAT
How it was run: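 CHK1 IC50 was obtained by titration in the Z'-Lyte assay format, run as an outsourced screening service.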

Aurora kinase A = target: T4, Aurora kinase A (Homo sapiens, UniProt O14965); test: Inhibition of AURA (unknown origin) by microfluidic mobility shift assay
T4 sequence (O14965 whole entry): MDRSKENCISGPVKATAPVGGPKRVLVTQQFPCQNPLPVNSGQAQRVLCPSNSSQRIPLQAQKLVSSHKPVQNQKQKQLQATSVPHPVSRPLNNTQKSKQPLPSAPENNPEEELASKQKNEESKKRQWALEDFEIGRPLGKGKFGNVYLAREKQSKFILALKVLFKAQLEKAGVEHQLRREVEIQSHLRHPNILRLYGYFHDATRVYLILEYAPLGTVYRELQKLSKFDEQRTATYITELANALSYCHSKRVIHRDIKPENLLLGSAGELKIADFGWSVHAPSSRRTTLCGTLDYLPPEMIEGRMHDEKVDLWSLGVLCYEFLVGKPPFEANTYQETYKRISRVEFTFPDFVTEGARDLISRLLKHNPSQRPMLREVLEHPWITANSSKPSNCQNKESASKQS

Tyrosine-protein kinase ABL2 (Homo sapiens), sequence (P42684 whole entry): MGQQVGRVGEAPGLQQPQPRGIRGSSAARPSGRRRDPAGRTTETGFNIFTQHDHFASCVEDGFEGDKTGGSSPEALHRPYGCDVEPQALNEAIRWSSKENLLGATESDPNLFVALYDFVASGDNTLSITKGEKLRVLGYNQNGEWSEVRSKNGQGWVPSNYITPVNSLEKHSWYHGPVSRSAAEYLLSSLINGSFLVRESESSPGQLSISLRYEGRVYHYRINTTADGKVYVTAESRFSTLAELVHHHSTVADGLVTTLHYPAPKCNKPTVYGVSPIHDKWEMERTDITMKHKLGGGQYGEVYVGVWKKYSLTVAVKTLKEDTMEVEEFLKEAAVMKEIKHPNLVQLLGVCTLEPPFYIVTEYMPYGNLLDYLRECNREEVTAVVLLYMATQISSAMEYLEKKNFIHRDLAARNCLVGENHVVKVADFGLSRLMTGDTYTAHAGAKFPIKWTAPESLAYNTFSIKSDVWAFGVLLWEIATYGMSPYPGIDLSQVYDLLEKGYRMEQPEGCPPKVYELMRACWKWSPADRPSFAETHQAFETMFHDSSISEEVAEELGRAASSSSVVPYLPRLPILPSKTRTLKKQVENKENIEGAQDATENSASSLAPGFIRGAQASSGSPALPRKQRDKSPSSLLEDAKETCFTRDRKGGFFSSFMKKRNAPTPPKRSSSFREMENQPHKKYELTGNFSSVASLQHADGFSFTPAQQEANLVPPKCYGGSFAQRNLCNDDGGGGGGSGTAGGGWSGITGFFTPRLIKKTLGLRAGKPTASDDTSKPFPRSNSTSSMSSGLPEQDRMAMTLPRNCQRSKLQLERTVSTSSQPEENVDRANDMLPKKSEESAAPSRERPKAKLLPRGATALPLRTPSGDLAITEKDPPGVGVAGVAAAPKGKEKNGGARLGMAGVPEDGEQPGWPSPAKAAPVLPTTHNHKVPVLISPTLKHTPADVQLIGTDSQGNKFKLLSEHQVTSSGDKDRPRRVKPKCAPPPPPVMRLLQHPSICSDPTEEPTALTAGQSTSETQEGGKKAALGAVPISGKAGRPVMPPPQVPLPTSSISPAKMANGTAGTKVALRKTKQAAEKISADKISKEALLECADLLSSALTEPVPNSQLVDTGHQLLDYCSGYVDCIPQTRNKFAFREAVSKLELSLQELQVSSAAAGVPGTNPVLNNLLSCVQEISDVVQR

**Q.** With c1ccc(CC2CCC3(CCN(c4ncnc5[nH]cnc45)CC3)NC2)cc1 (racemic) as the compound, how does the inhibition [1] read?
**A.** 18%

**Q.** What about the inhibition [2] of the same compound?
**A.** 28%

**Q.** What about the inhibition [3] of the same compound?
**A.** 30%

**Q.** And the inhibition [4]?
**A.** 7%

**Q.** What about the inhibition [5] of the same compound?
**A.** 25%

**Q.** What about the inhibition [6] of the same compound?
**A.** 15%

**Q.** What about the inhibition [7] of the same compound?
**A.** 3%

**Q.** What about the inhibition [8] of the same compound?
**A.** 69%

**Q.** How did the IC50 [9] turn out when c1nc(N2CCC3(CCCCN3)CC2)c2nc[nH]c2n1 was run?
**A.** 18 µM

**Q.** What about the IC50 (Aurora kinase A) of the same compound?
**A.** 7.8 µM

**Q.** With c1ccc(CC2CCNC3(CCN(c4ncnc5[nH]cnc45)CC3)C2)cc1 (racemic) as the compound, how does the inhibition [1] read?
**A.** 13%

**Q.** And the inhibition [2]?
**A.** 15%

**Q.** And the inhibition [3]?
**A.** 12%

**Q.** And the inhibition [4]?
**A.** 32%

**Q.** And the inhibition [5]?
**A.** 81%

**Q.** And the inhibition [6]?
**A.** 22%

**Q.** What about the inhibition [7] of the same compound?
**A.** 8%

**Q.** And the inhibition [8]?
**A.** 101%

**Q.** Which IC50 [9] does the source give for O=S(=O)(c1cccc2cnccc12)N1CCCC2(CCCNC2)C1 (stereo not given) here?
**A.** 12.8 µM

**Q.** Which inhibition [1] does the source give for c1ccc(C2CCNC3(CCN(c4ncnc5[nH]cnc45)CC3)C2)cc1 (racemic) here?
**A.** 23%

**Q.** And the inhibition [2]?
**A.** 42%

**Q.** And the inhibition [3]?
**A.** 30%

**Q.** What about the inhibition [4] of the same compound?
**A.** 25%

**Q.** And the inhibition [5]?
**A.** 53%

**Q.** What about the inhibition [6] of the same compound?
**A.** 41%

**Q.** And the inhibition [7]?
**A.** 4%

**Q.** And the inhibition [8]?
**A.** 96%

**Q.** With O=C(O)C1CCC2(CCN(c3ncnc4[nH]cnc34)CC2)NC1 (racemic) as the compound, how does the IC50 (Aurora kinase A) read?
**A.** 6.1 µM

**Q.** Which results are given for c1nc(N2CCC3(CCCNC3)CC2)c2nc[nH]c2n1?
**A.** IC50 [9]: 1.8 µM; IC50 (Aurora kinase A): 9.8 µM

From ChEMBL document CHEMBL2417369, “Synthesis and evaluation of heteroaryl substituted diazaspirocycles as scaffolds to probe the ATP-binding site of protein kinases” (Bioorg Med Chem, 2013)
